# Laboratory results reported in ChEMBL document CHEMBL4364265, “Oridonin derivatives as potential anticancer drug candidates triggering apoptosis through mitochondrial pathway in the liver cancer cells” (Eur J Med Chem, 2019).
# Calls of active or inactive are those of the source. The calls are words filed in the database; no cut-off is given here.
# Columns and labels:
# HepG2 [1] = experiment: Induction of apoptosis in human HepG2 cells assessed as early apoptotic cells at 0.5 uM incubated for 24 hrs by annexin V staining based cell counting method (reference value: 3.60%); type: functional
# PLC-PRF-5 [2] = experiment: Induction of apoptosis in human PLC/PRF/5 cells assessed as necrotic cells at 1 uM incubated for 24 hrs by annexin V staining based cell counting method (reference value: 0.59%); type: functional
# PLC-PRF-5 [3] = experiment: Induction of apoptosis in human PLC/PRF/5 cells assessed as early apoptotic cells at 0.5 uM incubated for 24 hrs by annexin V staining based cell counting method (reference value: 5.65%); type: functional
# [4] = Selectivity index, ratio of IC50 for human LO2 cells to IC50 for human PLC/PRF/5 cells
# In short: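 L-O2 and PLC/PRF/5 cells were grown in DMEM with 10% FBS at 37 °C and 5% CO₂. For CCK-8 proliferation, 10,000 cells per well were pre-incubated 24 h, then exposed to compound in DMSO for 72 h. CCK-8 was added for 4 h and A450 read. IC50 came from dose–response curves; SI is IC50(L-O2)/IC50(PLC/PRF/5).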
# PLC-PRF-5 [5] = experiment: Induction of apoptosis in human PLC/PRF/5 cells assessed as upregulation of cleaved PARP protein expression level incubated for 24 hrs by Western blot analysis; type: functional, cell-based
# In short: (§1)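 Cells were treated 24 h in DMEM with 0, 0.25, 0.5, 1.0 or 1.25 µM compound. Adherent and floating cells were lysed in RIPA on ice and protein measured by BCA. Equal protein was run on 7.5–12.5% SDS-PAGE and transferred to PVDF. Membranes were blocked in 5% milk/PBST, incubated with primary antibody overnight at 4 °C, and detected by ECL.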
# PLC-PRF-5 [6] = experiment: Induction of apoptosis in human PLC/PRF/5 cells assessed as upregulation of Bax protein expression level incubated for 24 hrs by Western blot analysis; type: functional, cell-based; in short: as §1
# HepG2 [7] = experiment: Induction of ROS generation in human HepG2 cells at 1 uM by DCFH-DA staining-based flow cytometric analysis relative to control; type: functional
# In short: (§2)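 Cells were treated with 0, 0.25, 0.5 or 1 µM compound, stained with 10 µM DCFH-DA for 20 min at 37 °C, washed three times, resuspended in PBS and read by flow cytometry. Data are mean ± SD of three independent experiments.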
# HepG2 [8] = experiment: Induction of cell cycle arrest in human HepG2 cells assessed as accumulation at G2 phase at 1 uM incubated for 24 hrs by PI staining based flow cytometric analysis (reference value: 25.55%); type: functional
# HepG2 [9] = experiment: Induction of apoptosis in human HepG2 cells assessed as change in p53 protein expression level at 0.25 to 1.25 uM incubated for 24 hrs by Western blot analysis; type: functional, cell-based; in short: as §1
# HepG2 [10] = experiment: Induction of apoptosis in human HepG2 cells assessed as necrotic cells at 0.5 uM incubated for 24 hrs by annexin V staining based cell counting method (reference value: 3.40%); type: functional
# PLC-PRF-5 [11] = experiment: Induction of apoptosis in human PLC/PRF/5 cells assessed as increase in cytochrome c protein expression level at 0.25 to 1.25 uM incubated for 24 hrs by Western blot analysis; type: functional, cell-based; in short: as §1
# HepG2 [12] = experiment: Induction of apoptosis in human HepG2 cells assessed as necrotic cells at 0.25 uM incubated for 24 hrs by annexin V staining based cell counting method (reference value: 3.40%); type: functional
# L02 = experiment: Cytotoxicity against human LO2 cells incubated for 72 hrs by CCK8 cells; type: cell-based; details: L02, 72 h
# In short: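 CCK-8 proliferation assay. 10,000 cells per well were preincubated 24 h at 37 °C with 5% CO2, then given compound dissolved in DMSO and incubated 72 h. CCK-8 was added for 4 h and absorbance read at 450 nm. IC50 was taken from dose-response curves as mean ± SEM of at least three independent experiments, with paclitaxel as positive control. HepG2 and L-O2 were grown in DMEM/10% FBS; A549 and RPMI-8226 in RPMI 1640/10% FBS.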
# PLC-PRF-5 [13] = experiment: Antitumour activity against human PLC/PRF/5 cells xenografted in nude mouse assessed as tumour growth inhibition at 10 mg/kg, iv administrated once every 3 days for 4 weeks; type: functional, organism-based
# In short: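 PLC/PRF/5 xenograft. 2 × 10^7 cells in 0.2 mL saline were injected s.c. into the right forelimb of nude mice. At about 120 mm3, mice were randomized into 3 groups of 6 and dosed i.v. at 10 mg/kg once every three days for 4 weeks. Vehicle was 10% N-methylpyrrolidone/12% Tween-80/78% saline. Volume (a×b²/2) and body weight were recorded daily, and tumors were excised and weighed at the end.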
# HepG2 [14] = experiment: Induction of apoptosis in human HepG2 cells assessed as upregulation of cleaved PARP protein expression level incubated for 24 hrs by Western blot analysis; type: functional, cell-based; in short: as §1
# PLC-PRF-5 [15] = experiment: Induction of apoptosis in human PLC/PRF/5 cells assessed as late apoptotic cells at 0.25 uM incubated for 24 hrs by annexin V staining based cell counting method (reference value: 4.81%); type: functional
# HepG2 [16] = experiment: Induction of apoptosis in human HepG2 cells assessed as live cells at 1 uM incubated for 24 hrs by annexin V staining based cell counting method (reference value: 87.35%); type: functional
# PLC-PRF-5 [17] = experiment: Induction of apoptosis in human PLC/PRF/5 cells assessed as necrotic cells at 0.5 uM incubated for 24 hrs by annexin V staining based cell counting method (reference value: 0.59%); type: functional
# PLC-PRF-5 [18] = experiment: Induction of apoptosis in human PLC/PRF/5 cells assessed as early apoptotic cells at 0.25 uM incubated for 24 hrs by annexin V staining based cell counting method (reference value: 5.65%); type: functional
# PLC-PRF-5 [19] = experiment: Induction of apoptosis in human PLC/PRF/5 cells assessed as shrunken chromatin at 0.25 to 1 uM incubated for 24 hrs by Hoechst 33258 dye based fluorescence microscopic method; type: functional, cell-based
# In short: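 About 2 × 10^4 cells per well were plated overnight and treated 24 h with 0, 0.25, 0.5 or 1 µM compound. Cells were fixed in 4% paraformaldehyde for 30 min at room temperature, stained with 20 µg/mL Hoechst 33258 for 20 min at 37 °C, and imaged by fluorescence microscopy.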
# HepG2 [20] = experiment: Induction of ROS generation in human HepG2 cells by DCFH-DA staining-based flow cytometric analysis; type: functional, cell-based; in short: as §2
# HepG2 [21] = experiment: Induction of apoptosis in human HepG2 cells assessed as late apoptotic cells at 0.5 uM incubated for 24 hrs by annexin V staining based cell counting method (reference value: 5.65%); type: functional
# PLC-PRF-5 [22] = experiment: Induction of cell cycle arrest in human PLC/PRF/5 cells assessed as accumulation at G1 phase at 1 uM incubated for 24 hrs by PI staining based flow cytometric analysis (reference value: 34.78%); type: functional
# PLC-PRF-5 [23] = experiment: Induction of cell cycle arrest in human PLC/PRF/5 cells assessed as accumulation at G1 phase at 0.25 uM incubated for 24 hrs by PI staining based flow cytometric analysis (reference value: 34.78%); type: functional
# PLC-PRF-5 [24] = experiment: Induction of cell cycle arrest in human PLC/PRF/5 cells assessed as accumulation at G2 phase at 0.5 uM incubated for 24 hrs by PI staining based flow cytometric analysis (reference value: 18.05%); type: functional
smiles,measurement,setting,value
C=C1C(=O)[C@]23[C@H](OC(=O)/C=C/c4ccc(OC)cc4)[C@H]1CC[C@H]2[C@@]12CO[C@]3(O)[C@@H](O)[C@@H]1C(C)(C)CC[C@@H]2O,Activity,HepG2 [1],8.95%
same,Activity,PLC-PRF-5 [2],0.45%
same,Activity,PLC-PRF-5 [3],16.04%
same,Ratio IC50,[4],1.8
same,Activity,PLC-PRF-5 [5],Dose-dependent effect
same,Activity,PLC-PRF-5 [6],Dose-dependent effect
same,fold change (FC),HepG2 [7],3
same,Activity,HepG2 [8],22.67%
same,Activity,HepG2 [9],inactive
same,Activity,HepG2 [10],5.75%
same,Activity,PLC-PRF-5 [11],Active
same,Activity,HepG2 [12],7.05%
same,IC50,L02,1470 nM
same,TGI,PLC-PRF-5 [13],Active
same,Activity,HepG2 [14],Dose-dependent effect
same,Activity,PLC-PRF-5 [15],9.14%
same,Activity,HepG2 [16],53.4%
same,Activity,PLC-PRF-5 [17],0.82%
same,Activity,PLC-PRF-5 [18],9.43%
same,Activity,PLC-PRF-5 [19],Active
same,Activity,HepG2 [20],Dose-dependent effect
same,Activity,HepG2 [21],7.55%
same,Activity,PLC-PRF-5 [22],45.41%
same,Activity,PLC-PRF-5 [23],37.17%
same,Activity,PLC-PRF-5 [24],13.58%
